Legend:
Settings in all cases: in vivo
Blood [1] = test: Drug uptake in Sprague-Dawley rat blood at 11.7 to 12.3 uCi, iv after 2 hrs by liquid scintillation counting; format: ADME, organism-based
Summary of the method: (§1)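 Adult male Sprague-Dawley rats, 200–420 g, fed ad libitum. They got ¹²⁵I-labelled agent in saline (9.0–9.5 µCi/mg), 0.1 mL, by tail vein under ether. Five rats per time point were exsanguinated under ether. Organs were excised, rinsed, blotted and weighed. Duplicate samples were counted in a well-scintillation gamma counter (87% efficiency). Results are % administered dose/g, mean ± SEM.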

Lung [2] = test: Drug uptake in Sprague-Dawley rat lung at 11.7 to 12.3 uCi, iv after 0.5 hrs by liquid scintillation counting; format: ADME, organism-based; summary of the method: as §1
Adrenal [3] = test: Drug uptake in Sprague-Dawley rat adrenal at 11.7 to 12.3 uCi, iv after 2 hrs by liquid scintillation counting; format: ADME, organism-based, Adrenal gland; summary of the method: as §1
[4] = Drug uptake in Sprague-Dawley rat bone marrow at 11.7 to 12.3 uCi, iv after 2 hrs by liquid scintillation counting; format: ADME, organism-based; summary of the method: as §1
Brain [5] = test: Drug uptake in Sprague-Dawley rat brain at 11.7 to 12.3 uCi, iv after 0.5 hrs by liquid scintillation counting; format: ADME, organism-based; summary of the method: as §1
[6] = Drug uptake in Sprague-Dawley rat intervertebral disk at 11.7 to 12.3 uCi, iv after 0.5 hrs by liquid scintillation counting; format: ADME, organism-based; summary of the method: as §1
Kidney [7] = test: Drug uptake in Sprague-Dawley rat kidney at 11.7 to 12.3 uCi, iv after 0.5 hrs by liquid scintillation counting; format: ADME, organism-based; summary of the method: as §1
[8] = Drug uptake in Sprague-Dawley rat diaphragm at 11.7 to 12.3 uCi, iv after 0.5 hrs by liquid scintillation counting; format: ADME, organism-based; summary of the method: as §1
[9] = Drug uptake in Sprague-Dawley rat auricle at 11.7 to 12.3 uCi, iv after 2 hrs by liquid scintillation counting; format: ADME, organism-based; summary of the method: as §1
[10] = Drug uptake in Sprague-Dawley rat diaphragm at 11.7 to 12.3 uCi, iv after 2 hrs by liquid scintillation counting; format: ADME, organism-based; summary of the method: as §1
[11] = Drug uptake in Sprague-Dawley rat bone marrow at 11.7 to 12.3 uCi, iv after 0.5 hrs by liquid scintillation counting; format: ADME, organism-based; summary of the method: as §1
Adrenal [12] = test: Drug uptake in Sprague-Dawley rat adrenal at 11.7 to 12.3 uCi, iv after 0.5 hrs by liquid scintillation counting; format: ADME, organism-based, Adrenal gland; summary of the method: as §1
Liver [13] = test: Drug uptake in Sprague-Dawley rat liver at 11.7 to 12.3 uCi, iv after 2 hrs by liquid scintillation counting; format: ADME, organism-based; summary of the method: as §1
Pituitary gland [14] = test: Drug uptake in Sprague-Dawley rat pituitary at 11.7 to 12.3 uCi, iv after 0.5 hrs by liquid scintillation counting; format: ADME, organism-based; summary of the method: as §1
[15] = Drug uptake in Sprague-Dawley rat intervertebral disk at 11.7 to 12.3 uCi, iv after 2 hrs by liquid scintillation counting; format: ADME, organism-based; summary of the method: as §1
[16] = Drug uptake in Sprague-Dawley rat auricle at 11.7 to 12.3 uCi, iv after 0.5 hrs by liquid scintillation counting; format: ADME, organism-based; summary of the method: as §1
Blood [17] = test: Drug uptake in Sprague-Dawley rat blood at 11.7 to 12.3 uCi, iv after 0.5 hrs by liquid scintillation counting; format: ADME, organism-based; summary of the method: as §1
Lung [18] = test: Drug uptake in Sprague-Dawley rat lung at 11.7 to 12.3 uCi, iv after 2 hrs by liquid scintillation counting; format: ADME, organism-based; summary of the method: as §1
Testes [19] = test: Drug uptake in Sprague-Dawley rat testes at 11.7 to 12.3 uCi, iv after 0.5 hrs by liquid scintillation counting; format: ADME, organism-based, Testis
Summary of the method: (§2)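 ¹²⁵I-labelled bisquaternary dissolved in saline (26 mg/2.0 mL), 9.0–9.5 μCi/mg, given in 0.1 mL via tail vein under ether to adult male Sprague-Dawley rats (200–420 g). Rats were killed by exsanguination under ether at 0.5 or 2 h. Organs were excised, rinsed, blotted and weighed, and duplicate samples were gamma-counted in a well-scintillation counter (87% efficiency). Results are % administered dose/g, mean ± SEM, five rats.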

Spleen [20] = test: Drug uptake in Sprague-Dawley rat spleen at 11.7 to 12.3 uCi, iv after 2 hrs by liquid scintillation counting; format: ADME, organism-based; summary of the method: as §2
[21] = Drug uptake in Sprague-Dawley rat meninges at 11.7 to 12.3 uCi, iv after 2 hrs by liquid scintillation counting; format: ADME, organism-based; summary of the method: as §1
Liver [22] = test: Drug uptake in Sprague-Dawley rat liver at 11.7 to 12.3 uCi, iv after 0.5 hrs by liquid scintillation counting; format: ADME, organism-based; summary of the method: as §1
Spleen [23] = test: Drug uptake in Sprague-Dawley rat spleen at 11.7 to 12.3 uCi, iv after 0.5 hrs by liquid scintillation counting; format: ADME, organism-based; summary of the method: as §2
Thyroid gland [24] = test: Drug uptake in Sprague-Dawley rat thyroid at 11.7 to 12.3 uCi, iv after 0.5 hrs by liquid scintillation counting; format: ADME, organism-based; summary of the method: as §2
Pancreas [25] = test: Drug uptake in Sprague-Dawley rat pancreas at 11.7 to 12.3 uCi, iv after 2 hrs by liquid scintillation counting; format: ADME, organism-based; summary of the method: as §1
[26] = Drug uptake in Sprague-Dawley rat ventricle at 11.7 to 12.3 uCi, iv after 0.5 hrs by liquid scintillation counting; format: ADME, organism-based, Cardiac ventricle; summary of the method: as §2
Thyroid gland [27] = test: Drug uptake in Sprague-Dawley rat thyroid at 11.7 to 12.3 uCi, iv after 2 hrs by liquid scintillation counting; format: ADME, organism-based; summary of the method: as §2
Testes [28] = test: Drug uptake in Sprague-Dawley rat testes at 11.7 to 12.3 uCi, iv after 2 hrs by liquid scintillation counting; format: ADME, organism-based, Testis; summary of the method: as §2
Pituitary gland [29] = test: Drug uptake in Sprague-Dawley rat pituitary at 11.7 to 12.3 uCi, iv after 2 hrs by liquid scintillation counting; format: ADME, organism-based; summary of the method: as §1
Brain [30] = test: Drug uptake in Sprague-Dawley rat brain at 11.7 to 12.3 uCi, iv after 2 hrs by liquid scintillation counting; format: ADME, organism-based; summary of the method: as §1
[31] = Drug uptake in Sprague-Dawley rat ventricle at 11.7 to 12.3 uCi, iv after 2 hrs by liquid scintillation counting; format: ADME, organism-based, Cardiac ventricle; summary of the method: as §2
Duodenum [32] = test: Drug uptake in Sprague-Dawley rat duodenum at 11.7 to 12.3 uCi, iv after 2 hrs by liquid scintillation counting; format: ADME, organism-based; summary of the method: as §1
[33] = Drug uptake in Sprague-Dawley rat trachea at 11.7 to 12.3 uCi, iv after 0.5 hrs by liquid scintillation counting; format: ADME, organism-based; summary of the method: as §2
Pancreas [34] = test: Drug uptake in Sprague-Dawley rat pancreas at 11.7 to 12.3 uCi, iv after 0.5 hrs by liquid scintillation counting; format: ADME, organism-based; summary of the method: as §1
Duodenum [35] = test: Drug uptake in Sprague-Dawley rat duodenum at 11.7 to 12.3 uCi, iv after 0.5 hrs by liquid scintillation counting; format: ADME, organism-based; summary of the method: as §1
Kidney [36] = test: Drug uptake in Sprague-Dawley rat kidney at 11.7 to 12.3 uCi, iv after 2 hrs by liquid scintillation counting; format: ADME, organism-based; summary of the method: as §1
[37] = Drug uptake in Sprague-Dawley rat trachea at 11.7 to 12.3 uCi, iv after 2 hrs by liquid scintillation counting; format: ADME, organism-based; summary of the method: as §2
[38] = Drug uptake in Sprague-Dawley rat meninges at 11.7 to 12.3 uCi, iv after 0.5 hrs by liquid scintillation counting; format: ADME, organism-based; summary of the method: as §1

With `C[N+](C)(C)Cc1ccc(C[N+](C)(C)C)c([125I])c1.[I-].[I-]` the Drug uptake (Blood [1]) was 0.015 % ID/g, the Drug uptake (Lung [2]) was 0.257 % ID/g and the Drug uptake (Adrenal [3]) was 0.043 % ID/g. It also gave a Drug uptake [4] of 0.078 % ID/g, a Drug uptake (Brain [5]) of 0.044 % ID/g and a Drug uptake [6] of 0.607 % ID/g. The Drug uptake (Kidney [7]) was 3.305 % ID/g, the Drug uptake [8] was 0.08 % ID/g and the Drug uptake [9] was 0.108 % ID/g. It also gave a Drug uptake [10] of 0.022 % ID/g, a Drug uptake [11] of 0.132 % ID/g and a Drug uptake (Adrenal [12]) of 0.094 % ID/g. It also gave a Drug uptake (Liver [13]) of 0.085 % ID/g, a Drug uptake (Pituitary gland [14]) of 0.118 % ID/g and a Drug uptake [15] of 0.087 % ID/g. For the same compound, the Drug uptake [16] was 0.203 % ID/g, the Drug uptake (Blood [17]) was 0.277 % ID/g and the Drug uptake (Lung [18]) was 0.087 % ID/g. It also gave a Drug uptake (Testes [19]) of 0.076 % ID/g, a Drug uptake (Spleen [20]) of 0.094 % ID/g and a Drug uptake [21] of 0.658 % ID/g. For the same compound, the Drug uptake (Liver [22]) was 0.129 % ID/g, the Drug uptake (Spleen [23]) was 0.137 % ID/g and the Drug uptake (Thyroid gland [24]) was 0.095 % ID/g. The Drug uptake (Pancreas [25]) was 0.03 % ID/g, the Drug uptake [26] was 0.121 % ID/g and the Drug uptake (Thyroid gland [27]) was 0.06 % ID/g. The Drug uptake (Testes [28]) was 0.034 % ID/g, the Drug uptake (Pituitary gland [29]) was 0.082 % ID/g and the Drug uptake (Brain [30]) was 0.038 % ID/g. For the same compound, the Drug uptake [31] was 0.018 % ID/g, the Drug uptake (Duodenum [32]) was 0.033 % ID/g and the Drug uptake [33] was 0.798 % ID/g. For the same compound, the Drug uptake (Pancreas [34]) was 0.075 % ID/g, the Drug uptake (Duodenum [35]) was 0.085 % ID/g and the Drug uptake (Kidney [36]) was 1.834 % ID/g. The Drug uptake [37] was 0.089 % ID/g and the Drug uptake [38] was 0.467 % ID/g.

From ChEMBL document CHEMBL3227952, “Potential organ- or tumor-imaging agents. 18. Radioiodinated diamines and bisquaternaries” (J Med Chem, 1979)
